Several values for one entry are separate records, joined by “and”; a condition that tells them apart may be missing. Equal entries are not always repeated. Non-standard residues stand in square brackets, D forms with d. Residues, ends and D or L forms follow the SMILES beside them. No end group written: not given here. *: point of attachment. X1 = C/C=C(/C)C(=O)O[C@H]1C(C)=C2[C@H]([C@@H]1OC(=O)CCCCCCC)[C@@](C)(OC(C)=O)C[C@H](OC(=O)CCCCCCCCCCCN*)[C@@]1(O)[C@H]2OC(=O)[C@@]1(C)O; A12ADT = thapsigargin analog A12ADT
Columns and labels:
[1] = Tumor pharmacokinetics of prodrug activation in MCF-7 xenografts; type: in vivo, mouse
Procedure, shortened: (§1)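 Mice were dosed IV and bled by cardiac puncture under anesthesia to give heparinized plasma; naive-mouse plasma served as control, and tissues and tumors were harvested. Samples were deproteinated in acetonitrile with 0.1% FA, with L12ADT at 1 µM as internal standard. Calibration standards ran 100pM–100 µM. Samples were analysed by reversed-phase LCMS (positive-mode MRM). Terminal t1/2 came from the terminal slope of log-linear concentration–time plots.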

[2] = Hydrolysis of prodrugs in mouse plasma ex vivo; type: in vitro ADME; conditions: 100 µM prodrug, 37°C, 24 hrs
Procedure, shortened: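 Plasma was taken by intra-cardiac puncture from fully anesthetized mice. Prodrugs were added at 100 µM final and incubated at 37°C for 24 hrs with shaking. Active drug (A-, S-, E-12ADT) was measured by LCMS at 0 and 24hrs.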

[3] = Plasma pharmacokinetics of prodrugs and active drug after IV dosing; type: in vivo, mouse
Procedure, shortened: as §1

[4] = cited from earlier work
[5] = tested on: LNCaP human prostate cancer xenografts; assay: LNCaP xenograft efficacy study, comparison to docetaxel; type: in vivo, mouse; conditions: prodrug 10 nmoles IV days 0, 1, 2; docetaxel 12 mg/kg/dose IV days 0, 3, 6
Procedure, shortened: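 Six-week-old male nude mice (n = 10/group) received subcutaneous rear-flank injections of LNCaP cells at 2.0 × 10⁶ per 100 µL of 60% Matrigel in HBSS. Prodrug was given IV at 6.8 mg/kg/dose (10 nmoles) on days 0, 1, 2. Docetaxel was given IV at 12 mg/kg/dose […] on days 0, 3, 6 for one cycle. Tumor volume (0.5236 × L × W × H) was measured weekly by calipers, and body weight was tracked.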

[6] = Body weight loss in treated LNCaP xenograft-bearing mice; type: in vivo, mouse
FAP = target: T1, FAP (Homo sapiens, UniProt Q12884); assay: FAP-mediated hydrolysis of prodrugs ex vivo; type: biochemical
T1 sequence (Q12884 26-760 limits assumed): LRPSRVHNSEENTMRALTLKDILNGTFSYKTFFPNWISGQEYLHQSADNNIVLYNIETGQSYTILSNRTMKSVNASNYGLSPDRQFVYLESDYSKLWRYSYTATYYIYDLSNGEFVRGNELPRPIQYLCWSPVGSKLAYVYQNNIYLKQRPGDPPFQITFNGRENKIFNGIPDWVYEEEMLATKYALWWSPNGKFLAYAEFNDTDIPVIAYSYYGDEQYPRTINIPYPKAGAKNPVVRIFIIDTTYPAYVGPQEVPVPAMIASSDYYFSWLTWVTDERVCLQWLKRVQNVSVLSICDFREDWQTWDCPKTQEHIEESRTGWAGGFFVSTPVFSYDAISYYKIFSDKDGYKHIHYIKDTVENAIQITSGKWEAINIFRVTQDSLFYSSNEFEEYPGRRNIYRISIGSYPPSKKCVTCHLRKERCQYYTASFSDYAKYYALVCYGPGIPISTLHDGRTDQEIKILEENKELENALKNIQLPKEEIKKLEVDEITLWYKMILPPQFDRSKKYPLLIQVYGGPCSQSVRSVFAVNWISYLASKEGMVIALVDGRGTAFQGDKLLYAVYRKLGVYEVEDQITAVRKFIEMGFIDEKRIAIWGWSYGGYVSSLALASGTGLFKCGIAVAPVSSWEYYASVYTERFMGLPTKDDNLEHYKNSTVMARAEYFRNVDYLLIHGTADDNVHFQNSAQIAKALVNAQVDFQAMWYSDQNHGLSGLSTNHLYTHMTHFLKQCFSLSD
Procedure, shortened: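 Recombinant FAP was expressed in Schneider's S2 cells and purified from the culture supernatant. Prodrugs at […] were held in FAP buffer (100mM NaCl, 100mM Tris, pH 7.8) with 10% DMSO, with or without 200nM FAP, at 37°C for 24hrs with shaking. Active drug (A-, S-, E-12ADT) was measured by LCMS at 0, 4 and 24hrs.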

C/C=C(/C)C(=O)O[C@H]1C(C)=C2[C@H]([C@@H]1OC(=O)CCCCCCC)[C@@](C)(OC(C)=O)C[C@H](OC(=O)CCCCCCCCCCCNC(=O)[C@H](CO)NC(=O)[C@H]1CCCN1C(=O)CNC(=O)[C@@H](NC(=O)[C@H](CCC(=O)O)NC(=O)CNC(=O)[C@H](CCCNC(=N)N)NC(=O)[C@@H](N)CCC(=O)O)[C@@H](C)O)[C@@]1(O)[C@H]2OC(=O)[C@@]1(C)O [ERGETGp-S12ADT] (H-ERGETG[dP]S-X1; N-terminus assumed)
active species detectable in tumors [1]: only 12ADT is detectable
total active drug concentration in tumor, fold lower than from ERGETGP-S12ADT [1]: ~ 7 fold
active drug generation in mouse plasma ex vivo [2]: no active drug generated
12ADT levels in mouse plasma as part of total administered dose ([3]; in vivo after IV dosing): < 0.01%
Cmax ([3]; mouse, plasma, iv): 35 to 40 µM
Tmax ([3]; mouse, plasma, iv): ≤ 1 h
half-life ([3]; mouse, plasma, iv, half-life (t1/2) in mouse plasma, full-length prodrug, single IV dose): 240 to 300 min
clearance from circulation ([3]; single IV dose): almost entirely cleared from circulation by 24 hrs

C/C=C(/C)C(=O)O[C@H]1C(C)=C2[C@H]([C@@H]1OC(=O)CCCCCCC)[C@@](C)(OC(C)=O)C[C@H](OC(=O)CCC)[C@@]1(O)[C@H]2OC(=O)[C@@]1(C)O [TG, Thapsigargin]
therapeutic benefit at the maximally-tolerated dose (MTD) [4]: no therapeutic benefit

CC(=O)O[C@@]12CO[C@@H]1C[C@H](O)[C@@]1(C)C(=O)[C@H](O)C3=C(C)[C@@H](OC(=O)[C@H](O)[C@@H](NC(=O)OC(C)(C)C)c4ccccc4)C[C@@](O)([C@@H](OC(=O)c4ccccc4)[C@H]21)C3(C)C [docetaxel]
anti-tumor effect against LNCaP xenografts [5]: comparable anti-tumor effect
recovery of body weight ([6]; over the course of the experiment): did not recover
total body weight lost following therapy ([6]; prodrug IV days 0, 1, 2, docetaxel IV days 0, 3, 6): ~ 30% and 30%

ASGPAGP-A12ADT: FAP-activated prodrug: peptide ASGPAGP coupled to thapsigargin analog A12ADT
active drug (S- or A12ADT) released in the presence of FAP (FAP; 200nM FAP, FAP buffer pH 7.8, 37°C, up to 24hrs, LCMS): 2 µM
stability in the absence of FAP (FAP; FAP buffer without FAP, data not shown): completely stable

Reference: paper PMC4130904 (The Prostate, 2014)
